Data from publication PMC7203960 (ACS Omega, 2020).

What was measured:
[1] = system: SW1990; assay: CellTiter-Glo luminescent cell viability assay, SW1990; type: cell-based; details: Homo sapiens, SW1990, 72 h, read-out: IC50 SW1990
Procedure, shortened: (§1)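 AsPC1 and SW1990 human pancreatic cancer cells were obtained from ATCC and grown in RPMI with FBS, penicillin 100 IU/mL and streptomycin 100 μg/mL at 37 °C in 5% CO2. Compounds were made up as 100 mM DMSO stocks and diluted to 0.1 mM in sterile PBS. Cells were seeded at 1500 cells/well, held 24 h, then treated 72 h. Viability was read by CellTiter-Glo luminescence, in triplicate.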

[2] = system: AsPC1; assay: CellTiter-Glo luminescent cell viability assay, AsPC1; type: cell-based; details: Homo sapiens, ASPC1, 72 h, read-out: IC50 AsPC1
Procedure, shortened: as §1

[3] = CellTiter-Glo luminescent cell viability assay, non-cancerous cell line MRC5; type: cell-based; details: human, MRC5 cells (non-cancerous cell line)
Procedure, shortened: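 Test compounds were made up as 100 mM DMSO stocks and diluted to 0.1 mM in sterile PBS. Cells were seeded at 1500 cells/well in 384-well plates and held 24 h before 72 h exposure. Viability was read by CellTiter-Glo luminescence on a microplate reader.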

[4] = Radical scavenging activity by DPPH method
Procedure, shortened: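 DPPH (1.6 mg in 50 mL DMSO), 1.5 mL, was mixed with 1.5 mL of test compound at 100 μg/mL. The mixture stood 45 min at ambient temperature in the dark, then absorbance was read at 517 nm. Blank DPPH solution served as control. Scavenging % was computed from control and sample absorbances, in triplicate.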

Row | IC50 [1] [µM] | IC50 [2] [µM] | IC50 ([4]; read-out: IC50 (DPPH radical scavenging), DPPH method) [µM] | SMILES | IC50 at 72 h [3] [µM] | % scavenging (DPPH) ([4]; 100 μg/mL, 45 min incubation, absorbance at 517 nm, triplicate) [%]
1 | 35.1 ± 1.78 | 39.3 ± 4.44 |  | Nc1ccn([C@@H]2O[C@H](CO)[C@@H](O)C2(F)F)c(=O)n1 [gemcitabine] | 54.17 ± 0.2 | 
2 |  |  | 170 | O=C1O[C@H]([C@@H](O)CO)C(O)=C1O [AA, ascorbic acid] |  | 88.75 ± 0.89
